According to ChEMBL document CHEMBL1773021, “Virtual screening identification of novel severe acute respiratory syndrome 3C-like protease inhibitors and in vitro confirmation” (Bioorg Med Chem Lett, 2011):
Activity calls are given as the source filed them. The calls are words filed in the database; no cut-off is given here.

What was measured:
[1] = molecular target: T1, Replicase polyprotein 1ab (Severe acute respiratory syndrome-related coronavirus, UniProt P0C6X7); assay: Inhibition of SARS coronavirus recombinant 3C-like protease expressed in Escherichia coli BL21(DE3) after 30 mins by FRET based assay
[2] = molecular target: Replicase polyprotein 1ab (Severe acute respiratory syndrome-related coronavirus) (UniProt P0C6X7); assay: Inhibition of SARS coronavirus recombinant 3C-like protease expressed in Escherichia coli BL21(DE3) at 100 uM after 18 mins by FRET based assay
[3] = molecular target: T1, Replicase polyprotein 1ab; assay: Inhibition of SARS coronavirus recombinant 3C-like protease expressed in Escherichia coli BL21(DE3) by Lineweaver-Burk plot analysis
Outline: (§1)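 Inhibitor at 0, 20, 30, 40, 50 and 60 μM; substrate at 5, 7.5 and 10 μM. Mode assigned from Lineweaver–Burk and Dixon plots. Km and Ki come from linear regression, with Ki taken from the common x-axis intercept on the Dixon plot.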

[4] = molecular target: Replicase polyprotein 1ab (Severe acute respiratory syndrome-related coronavirus) (UniProt P0C6X7); assay: Competitive inhibition of SARS coronavirus recombinant 3C-like protease expressed in Escherichia coli BL21(DE3) by Dixon plot analysis; outline: as §1

Row | SMILES | IC50 [1] | inhibition [2] | Ki [3] | inhibition [4]
1 | O=C(CSc1ncnc2c1sc1nc(N3CCOCC3)c3c(c12)CCCC3)NCc1ccco1 | 90.7 µM | 53.3% |  | 
2 | COc1cc(/C=N/NC(=O)/C(=C\c2ccccc2)NC(=O)c2ccccc2)cc(OC)c1O | 77.1 µM | 56.1% |  | 
3 | Nc1nc(CSc2nnc(-c3cccc4ccccc34)n2-c2ccccc2)cs1 | 58.3 µM | 58.2% |  | 
4 | Cc1ccc(C(=O)N/C(=C\c2ccc(-c3ccccc3[N+](=O)[O-])o2)C(=O)NCCCN(C)C)cc1 | 41.4 µM | 81.4% | 9.93 µM | Active
5 | Cc1ccc(C(=O)N/C(=C\c2ccc(-c3cccc([N+](=O)[O-])c3)o2)C(=O)NCCCN(C)C)cc1 | 38.6 µM | 82.6% | 9.11 µM | Active
6 | COc1cc(C2C(C(=O)c3ccc(OCC(C)C)cc3C)=C(O)C(=O)N2CCN(C)C)ccc1O (stereo not drawn) | 62.8 µM | 61.4% |  | 
7 | Cc1nc(C)c(C(=O)C2=C(O)C(=O)N(CCCN3CCOCC3)C2c2cccc([N+](=O)[O-])c2)s1 (stereo not drawn) | 101 µM | 49.1% |  | 
